In brackets after ≈: the same amount, converted by molar mass.
Key:
Type in all cases: functional
[1] = test system: Staphylococcus aureus; experiment: Antimicrobial activity against methicillin-sensitive Staphylococcus aureus ATCC 29213 after 14 to 16 hrs by serial micro-broth dilution method
Summary of the method: (§1)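 MIC by serial broth microdilution following NCCLS standards, in cation-adjusted Mueller-Hinton broth. Final inoculum ~5 × 10^5 CFU/mL. Plates incubated at 35 °C for 14–16 h without CO2.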

[2] = test system: Staphylococcus aureus; experiment: Antimicrobial activity against methicillin-resistant Staphylococcus aureus ATCC 43300 after 14 to 16 hrs by serial micro-broth dilution method
Summary of the method: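 Broth microdilution MIC following NCCLS standards, using cation-adjusted Mueller-Hinton broth in ambient air without CO2. The final inoculum was about 5 × 10^5 CFU/mL.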

[3] = test system: Streptococcus pneumoniae; experiment: Antimicrobial activity against penicillin-sensitive Streptococcus pneumoniae ATCC 49619 after 14 to 16 hrs by serial microbroth dilution method
Summary of the method: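 MIC by NCCLS serial broth microdilution in cation-adjusted Mueller-Hinton broth II with lysed horse blood. Final inoculum ~5 × 10^5 CFU/mL. Incubated at 35 °C for 14–16 h in a CO2 incubator.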

[4] = test system: Enterococcus faecalis; experiment: Antimicrobial activity against vancomycin-sensitive Enterococcus faecalis ATCC 29212 after 14 to 16 hrs by serial microbroth dilution method; summary of the method: as §1
[5] = test system: Haemophilus influenzae; experiment: Antimicrobial activity against Haemophilus influenzae ATCC 49247 after 14 to 16 hrs by serial micro-broth dilution method
Summary of the method: (§2)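 MIC by serial broth microdilution per NCCLS, in Haemophilus Test Medium. Final inoculum ~5 × 10^5 CFU/mL. Plates incubated at 35 °C for 14–16 h in a CO2 incubator.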

[6] = test system: Haemophilus influenzae; experiment: Antimicrobial activity against Haemophilus influenzae ATCC 49766 after 14 to 16 hrs by serial micro-broth dilution method; summary of the method: as §2
[7] = test system: Escherichia coli; experiment: Antimicrobial activity against Escherichia coli ATCC 25922 after 14 to 16 hrs by serial micro-broth dilution method; summary of the method: as §1
[8] = test system: Staphylococcus epidermidis; experiment: Antimicrobial activity against Staphylococcus epidermidis ATCC 700578 after 14 to 16 hrs by serial micro-broth dilution method; summary of the method: as §1
[9] = test system: Staphylococcus epidermidis; experiment: Antimicrobial activity against Staphylococcus epidermidis ATCC 700582 after 14 to 16 hrs by serial microbroth dilution method; summary of the method: as §1
[10] = test system: Streptococcus pneumoniae; experiment: Antimicrobial activity against penicillin-resistant Streptococcus pneumoniae ATCC 51915 after 14 to 16 hrs by serial micro-broth dilution method
Summary of the method: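 Broth microdilution MIC following NCCLS standards, using cation-adjusted Mueller-Hinton broth II with lysed horse blood and incubation in a CO2 incubator. The final inoculum was about 5 × 10^5 CFU/mL.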

| Structure (SMILES) | MIC [1] [µg/mL] | MIC [2] [µg/mL] | MIC [3] [µg/mL] | MIC [4] [µg/mL] | MIC [5] [µg/mL] | MIC [6] [µg/mL] | MIC [7] [µg/mL] | MIC [8] [µg/mL] | MIC [9] [µg/mL] | MIC [10] [µg/mL] |
| --- | --- | --- | --- | --- | --- | --- | --- | --- | --- | --- |
| CCCCCCC/C(C)=C/C(=O)CC(=N)OC(CCCC)C(=O)O (stereo not given) | 24 (≈ 70.7 µM) | > 32 | > 32 | 32 (≈ 94.3 µM) | > 32 | > 32 | > 32 | – | – | – |
| CC(=O)NC[C@H]1CN(c2ccc(N3CCOCC3)c(F)c2)C(=O)O1 [LINEZOLID] | – | 1.5 (≈ 4.45 µM) | – | – | 12 (≈ 35.6 µM) | 12 (≈ 35.6 µM) | > 32 | 1 (≈ 2.96 µM) | 1 (≈ 2.96 µM) | – |
| CCCCCC/C(C)=C/C(=O)/C=C1\NC(=O)C(CCCC)O1 (stereo not given) [LIPOXAZOLIDINE C] | 4 (≈ 13 µM) | 3 (≈ 9.76 µM) | 10 (≈ 32.5 µM) | 2 (≈ 6.51 µM) | 16 (≈ 52 µM) | 5 (≈ 16.3 µM) | > 32 | – | – | – |
| CCCCCCC/C(C)=C/C(=O)/C=C1\NC(=O)C(CCCC)O1 (stereo not given) [LIPOXAZOLIDINONE A] | 0.9 (≈ 2.8 µM) | 1 (≈ 3.11 µM) | 2.6 (≈ 8.09 µM) | 1 (≈ 3.11 µM) | 12 (≈ 37.3 µM) | 12 (≈ 37.3 µM) | > 32 | 0.5 (≈ 1.56 µM) | 0.5 (≈ 1.56 µM) | 4.7 (≈ 14.6 µM) |
| CCCCCCC/C(C)=C/C(=O)/C=C1\NC(=O)C(CCCCC)O1 (stereo not given) [LIPOXAZOLIDINONE B] | 6 (≈ 17.9 µM) | 1.5 (≈ 4.47 µM) | 8 (≈ 23.8 µM) | 3 (≈ 8.94 µM) | 12 (≈ 35.8 µM) | 16 (≈ 47.7 µM) | > 32 | 1.3 (≈ 3.87 µM) | 0.8 (≈ 2.38 µM) | 6 (≈ 17.9 µM) |
